In ChEMBL document CHEMBL1649109, “Antiparasitic activities and toxicities of individual enantiomers of the 8-aminoquinoline 8-[(4-amino-1-methylbutyl)amino]-6-methoxy-4-methyl-5-[3,4-dichlorophenoxy]quinoline succinate” (Antimicrob Agents Chemother, 2008):
The source made the active and inactive calls. The calls are words filed in the database; no cut-off is given here.

How the values were obtained:
Plasmodium berghei [1] = test: Antimalarial activity against Plasmodium berghei KBG-173 infected in Swiss(CD-1) mouse assessed as survival at 0.25 mg/kg/day, po treated for 3 days measured on day 34; type: functional, organism-based
How it was run: (§1)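 CD-1 mice, 5 weeks old, male or female, groups of five, infected with 5 × 10^4 P. berghei KBG-173 parasitized erythrocytes. Drug in 0.5% hydroxyethylcellulose/0.1% Tween 80, given orally once daily on days 3, 4 and 5 post-infection. Parasitemia from blood films on day +6. Read-out also includes increase in mean survival time over controls and survivors at day +34.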

Canis familiaris [2] = test: Toxicity in Beagle dog assessed as survival at 6.7 mg/kg/day, po after 4 days; type: organism-based, Canis lupus familiaris; parameters: route oral; conditions: in vivo, 96 h
How it was run: (§2)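 Beagle dogs, 8-9 months old, given drug as bulk powder in gelatin capsules orally on days 1-4, at 0.0116 mmol/kg/day as base. Daily clinical observation. Methemoglobin measured by co-oximetry from jugular or cephalic blood, predose on days 1, 2 and 4, then through day 29.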

Pneumocystis carinii [3] = test: Antimicrobial activity against Pneumocystis carinii infected BALB/c mouse at 0.1 mg/kg/day, po after 21 days administered 4 weeks postinfection by methenamine silver nitrate staining method; type: functional, organism-based
Plasmodium berghei [4] = test: Antimalarial activity against Plasmodium berghei KBG-173 infected in Swiss(CD-1) mouse assessed as mean survival time at 1 mg/kg/day, po treated for 3 days; type: functional; how it was run: as §1
Canis familiaris [5] = test: Toxicity in Beagle dog assessed as increase in methemoglobin level at 6.4 mg/kg/day, po between 7 to 11 days; type: organism-based, Canis lupus familiaris; parameters: route oral; conditions: in vivo; how it was run: as §2
Leishmania donovani [6] = test: Antileishmanial activity against Leishmania donovani HU3 infected in mouse assessed as inhibition of parasites in liver at 0.4 mg/kg/day, po treated for 5 days administered 7 days postinfection measured after 14 days post-infection; type: functional
How it was run: (§3)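 L. donovani HU3 amastigotes, 1 × 10^7 given IV to mice. From day 7 post-infection, dosed orally once daily for 5 days in 0.25% methylcellulose-10% ethanol; reference stibogluconate given SC. Mice killed at day 14 post-infection. Parasite burden counted on liver impression smears against untreated controls. ED50 from linear regression, with 95% confidence limits.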

Canis familiaris [7] = test: Toxicity in Beagle dog assessed as survival at 5.3 mg/kg/day, po after 4 days; type: organism-based, Canis lupus familiaris; parameters: route oral; conditions: in vivo, 96 h; how it was run: as §2
Pneumocystis carinii [8] = test: Antimicrobial activity against Pneumocystis carinii infected BALB/c mouse at 0.25 mg/kg/day, po after 21 days administered 4 weeks postinfection by Giemsa staining method; type: functional, organism-based
How it was run: (§4)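 Female BALB/c mice, 6-8 weeks, immunosuppressed with dexamethasone […] in drinking water, then inoculated transtracheally with 10^6 P. carinii. From 4 weeks post-inoculation, drug given in drinking water for 3 weeks, 10 mice/group, intake monitored. Lung impression smears stained with Giemsa or methenamine silver, read blinded. Graded 0-5 on a log scale; group mean ± SE.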

Plasmodium berghei [9] = test: Antimalarial activity against Plasmodium berghei KBG-173 infected in Swiss(CD-1) mouse assessed as mean survival time at 0.25 mg/kg/day, po treated for 3 days; type: functional; how it was run: as §1
Leishmania donovani [10] = test: Antileishmanial activity against Leishmania donovani HU3 infected in mouse assessed as inhibition of parasites in liver at 10 mg/kg/day, po treated for 5 days administered 7 days postinfection measured after 14 days post-infection; type: functional; how it was run: as §3
Mus musculus = test: Toxicity in Plasmodium berghei KBG-173 infected Swiss(CD-1) mouse at 64 mg/kg/day, po treated for 3 days; type: organism-based; parameters: route oral; conditions: in vivo, 72 h
How it was run: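 CD-1 mice infected with 5 × 10^4 P. berghei KBG-173 parasitized erythrocytes. Drug in 0.5% hydroxyethylcellulose/0.1% Tween 80, given orally on days 3-5 post-infection, 7 mice per dose. Blood films on day +6 and weekly to day +60. Mortality tabulated for 60 days; blood-film-negative survivors counted as cured.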

Plasmodium berghei [11] = test: Antimalarial activity against Plasmodium berghei KBG-173 infected in Swiss(CD-1) mouse assessed as survival at 1 mg/kg/day, po treated for 3 days measured on day 34; type: functional, organism-based; how it was run: as §1
Canis familiaris [12] = test: Toxicity in Beagle dog assessed as survival at 6.4 mg/kg/day, po after 4 days; type: organism-based, Canis lupus familiaris; parameters: route oral; conditions: in vivo, 96 h; how it was run: as §2
Leishmania donovani [13] = test: Antileishmanial activity against Leishmania donovani HU3 infected in mouse assessed as inhibition of parasites in liver at 5 mg/kg/day, po treated for 5 days administered 7 days postinfection measured after 14 days post-infection; type: functional; how it was run: as §3
Pneumocystis carinii [14] = test: Antimicrobial activity against Pneumocystis carinii infected BALB/c mouse at 0.25 mg/kg/day, po after 21 days administered 4 weeks postinfection by methenamine silver nitrate staining method; type: functional, organism-based; how it was run: as §4
Pneumocystis carinii [15] = test: Antimicrobial activity against Pneumocystis carinii infected BALB/c mouse at 1.3 mg/kg/day, po after 21 days administered 4 weeks postinfection by Giemsa staining; type: functional, organism-based; how it was run: as §4
Pneumocystis carinii [16] = test: Antimicrobial activity against Pneumocystis carinii infected BALB/c mouse at 1.3 mg/kg/day, po after 21 days administered 4 weeks postinfection by Giemsa staining method; type: functional, organism-based; how it was run: as §4
Plasmodium berghei [17] = test: Antimalarial activity against Plasmodium berghei KBG-173 infected in Swiss(CD-1) mouse assessed as parasitemia at 1 mg/kg/day, po treated for 3 days measured on day 6
Leishmania donovani [18] = test: Antileishmanial activity against Leishmania donovani HU3 infected in mouse assessed as inhibition of parasites in liver at 100 mg/kg/day, po treated for 5 days administered 7 days postinfection measured after 14 days; type: functional; how it was run: as §3
Plasmodium berghei [19] = test: Antimalarial activity against Plasmodium berghei KBG-173 infected in Swiss(CD-1) mouse assessed as parasitemia at 0.25 mg/kg/day, po treated for 3 days measured on day 6
Pneumocystis carinii [20] = test: Antimicrobial activity against Pneumocystis carinii infected BALB/c mouse at 0.5 mg/kg/day, po after 21 days administered 4 weeks postinfection by methenamine silver nitrate staining method; type: functional, organism-based; how it was run: as §4
Plasmodium berghei [21] = test: Antimalarial activity Plasmodium berghei KBG-173 infected in Swiss(CD-1) mouse assessed as survival at 2 mg/kg, po treated at day of infection measured on day 30; type: functional, organism-based; parameters: dose 2 mg/kg
How it was run: (§5)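 CD-1 mice, 5 weeks old, male or female, groups of five, infected with 5 × 10^4 P. berghei KBG-173 parasitized erythrocytes. One 2 mg/kg oral dose given on a single day, from day −3 to +2 relative to inoculation. Controls untreated. Read-out is increase in mean survival time over controls and number alive at day +30.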

Plasmodium berghei [22] = test: Antimalarial activity Plasmodium berghei KBG-173 infected in Swiss(CD-1) mouse assessed as survival at 2 mg/kg, po pretreated 1 day before infection measured on day 30; type: functional, organism-based; parameters: dose 2 mg/kg; how it was run: as §5
Leishmania donovani [23] = test: Antileishmanial activity against Leishmania donovani HU3 infected in mouse; type: functional; how it was run: as §3
Plasmodium berghei [24] = test: Antimalarial activity Plasmodium berghei KBG-173 infected in Swiss(CD-1) mouse assessed as survival at 2 mg/kg, po treated 2 day postinfection measured on day 30; type: functional, organism-based; parameters: dose 2 mg/kg; how it was run: as §5
Plasmodium berghei [25] = test: Antimalarial activity against Plasmodium berghei KBG-173 infected in Swiss(CD-1) mouse assessed as survival at 4 mg/kg/day, po treated for 3 days measured on day 34; type: functional, organism-based; how it was run: as §1
Pneumocystis carinii [26] = test: Antimicrobial activity against Pneumocystis carinii infected BALB/c mouse at 5 mg/kg/day, po after 21 days administered 4 weeks postinfection by methenamine silver nitrate staining method; type: functional, organism-based; how it was run: as §4
Pneumocystis carinii [27] = test: Antimicrobial activity against Pneumocystis carinii infected BALB/c mouse at 5 mg/kg/day, po after 21 days administered 4 weeks postinfection by Giemsa staining method; type: functional, organism-based; how it was run: as §4
Pneumocystis carinii [28] = test: Antimicrobial activity against Pneumocystis carinii infected BALB/c mouse at 1 mg/kg/day, po after 21 days administered 4 weeks postinfection by Giemsa staining method; type: functional, organism-based; how it was run: as §4
Plasmodium berghei [29] = test: Antimalarial activity Plasmodium berghei KBG-173 infected in Swiss(CD-1) mouse assessed as mean survival time at 2 mg/kg, po pretreated 2 days before infection; type: functional; how it was run: as §5
Canis familiaris [30] = test: Toxicity in Beagle dog assessed as increase in methemoglobin level at 0.64 mg/kg/day, po; type: organism-based, Canis lupus familiaris; parameters: route oral; conditions: in vivo
How it was run: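 Beagle dogs, one male and one female per enantiomer, given 0.64 mg/kg/day (0.5 mg/kg base) orally for 4 days. After a 5-week washout the same dogs received 1.91 mg/kg/day for 4 days. Methemoglobin sampled from days −6 to 36. Each dog's values are mean of duplicate determinations.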

Pneumocystis carinii [31] = test: Antimicrobial activity against Pneumocystis carinii infected BALB/c mouse at 0.1 mg/kg/day, po after 21 days administered 4 weeks postinfection by Giemsa staining method; type: functional, organism-based
Pneumocystis carinii [32] = test: Antimicrobial activity against Pneumocystis carinii infected BALB/c mouse at 0.5 mg/kg/day, po after 21 days administered 4 weeks postinfection by Giemsa staining method; type: functional, organism-based; how it was run: as §4
Plasmodium berghei [33] = test: Antimalarial activity Plasmodium berghei KBG-173 infected in Swiss(CD-1) mouse assessed as survival at 2 mg/kg, po treated 1 day postinfection measured on day 30; type: functional, organism-based; parameters: dose 2 mg/kg; how it was run: as §5
Pneumocystis carinii [34] = test: Antimicrobial activity against Pneumocystis carinii infected BALB/c mouse at 1 mg/kg/day, po after 21 days administered 4 weeks postinfection by methenamine silver nitrate staining method; type: functional, organism-based; how it was run: as §4
Plasmodium berghei [35] = test: Antimalarial activity Plasmodium berghei KBG-173 infected in Swiss(CD-1) mouse assessed as mean survival time at 2 mg/kg, po pretreated 3 days before infection; type: functional; how it was run: as §5
Plasmodium berghei [36] = test: Antimalarial activity against Plasmodium berghei KBG-173 infected in Swiss(CD-1) mouse assessed as reduction in parasitemia at 4 mg/kg/day, po treated for 3 days measured on day 6; type: functional; parameters: scale not given: the % may be the effect or the level left; how it was run: as §1

With `COc1cc(NC(C)CCCN)c2nccc(C)c2c1Oc1ccc(Cl)c(Cl)c1.O=C(O)CCC(=O)O` (racemic) the Activity (Plasmodium berghei [1]) was “Active”, the Activity (Canis familiaris [2]) was “Non-toxic” and the Activity (Pneumocystis carinii [3]) was “Active”. For the same compound, the MST (Plasmodium berghei [4]) was 10.2 days, the Activity (Canis familiaris [5]) was “Toxic” and the inhibition in vivo at 0.4 mg/kg/day (Leishmania donovani [6]) was 34.1%. For the same compound, the Activity (Canis familiaris [7]) was “Non-toxic”, the Activity (Pneumocystis carinii [8]) was “Active” and the MST (Plasmodium berghei [9]) was 11.6 days. The inhibition in vivo at 10 mg/kg/day (Leishmania donovani [10]) was 99.8%, the Activity (Mus musculus) was “Toxic” and the Activity (Plasmodium berghei [11]) was “Active”. For the same compound, the Activity (Canis familiaris [12]) was “Non-toxic”, the inhibition in vivo at 5 mg/kg/day (Leishmania donovani [13]) was 99.2% and the Activity (Pneumocystis carinii [14]) was “Active”. The Activity (Pneumocystis carinii [15]) was “Active”, the Activity (Pneumocystis carinii [16]) was “Active” and the Activity (Plasmodium berghei [17]) was 0.1%. For the same compound, the inhibition in vivo at 100 mg/kg/day (Leishmania donovani [18]) was 99% and the Activity (Plasmodium berghei [19]) was 4.8%.
For `COc1cc(N[C@H](C)CCCN)c2nccc(C)c2c1Oc1ccc(Cl)c(Cl)c1.O=C(O)CCC(=O)O`, the Activity (Pneumocystis carinii [20]) was “Active”, the Activity (Plasmodium berghei [21]) was “inactive” and the MST (Plasmodium berghei [4]) was 20.5 days. The Activity (Plasmodium berghei [22]) was “inactive”, the inhibition in vivo at 0.4 mg/kg/day (Leishmania donovani [6]) was 61.5% and the ED90 (Leishmania donovani [23]) was 3.61 mg/kg. The ED50 (Leishmania donovani [23]; Leishmania donovani, HU3) was 1.28 mg/kg, the Activity (Plasmodium berghei [24]) was “inactive” and the Activity (Plasmodium berghei [25]) was “inactive”. For the same compound, the Activity (Pneumocystis carinii [26]) was “Active”, the Activity (Pneumocystis carinii [8]) was “Active” and the Activity (Pneumocystis carinii [27]) was “Active”. For the same compound, the MST (Plasmodium berghei [9]) was 11.6 days, the inhibition in vivo at 10 mg/kg/day (Leishmania donovani [10]) was 99.3% and the Activity (Pneumocystis carinii [28]) was “Active”. For the same compound, the MST (Plasmodium berghei [29]) was 8.4 days, the Activity (Canis familiaris [30]) was “Toxic” and the Activity (Pneumocystis carinii [31]) was “Active”. The inhibition in vivo at 5 mg/kg/day (Leishmania donovani [13]) was 98%, the Activity (Pneumocystis carinii [14]) was “Active” and the Activity (Pneumocystis carinii [32]) was “Active”. The Activity (Plasmodium berghei [33]) was “inactive”, the Activity (Pneumocystis carinii [34]) was “Active” and the MST (Plasmodium berghei [35]) was 4.6 days. For the same compound, the Activity (Plasmodium berghei [17]) was 0%, the Activity (Plasmodium berghei [36]) was 0% and the inhibition in vivo at 100 mg/kg/day (Leishmania donovani [18]) was 99.8%. The Activity (Plasmodium berghei [19]) was 0.2%.
